Bioassay records as filed in PubChem.
SMARCA2 activ: SMARCA2 function activation, primary screen; MG213 cells, MMTV-luciferase reporter, dexamethasone, overnight; activation, % at 9.1 µM; AID 652017; 1% of 370,000 active; in the data active means activation above about 7.8%;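 further: 0% = vehicle wells and 100% = reference activator wells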
SR-BI DiI-HDL act: enhances SR-BI lipid uptake from DiI-HDL. AID 504775. activation, % at 12.5 µM. CHO ldlA[mSR-BI] cells, DiI-HDL uptake fluorescence, 3 h; 100 = double the neutral-control signal. 0.096% of 320,000 active;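 active means mean replicate activation of at least 60% and every replicate at or above 60%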;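 further: 0% = median plate neutral-control signal and 100% = twice that signal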
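Test system: SR-BI-overexpressing, LDLR-lacking CHO cells. Measured by: DiI fluorescence, bottom read. Medium: Ham's F12 with 0.5% BSA, HEPES 25 mM, pH 7.4. Timing: 3 h uptake period with compound, 37 °C.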
SR-BI HDL uptake: inhibitors of mouse SR-BI mediated HDL lipid uptake; ldlA[mSR-BI] CHO cells, DiI-HDL uptake fluorescence, 3 h; inhibition, % at 12.5 µM; 0.96% of 320,000 active; AID 488896; Q61009;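 active means mean replicate inhibition of at least 70% and a set share of replicates each scoring 70 or more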;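 further: 0% = median of neutral control wells and 100% = median of positive control wells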
Target sequence (Q61009 whole entry, looked up): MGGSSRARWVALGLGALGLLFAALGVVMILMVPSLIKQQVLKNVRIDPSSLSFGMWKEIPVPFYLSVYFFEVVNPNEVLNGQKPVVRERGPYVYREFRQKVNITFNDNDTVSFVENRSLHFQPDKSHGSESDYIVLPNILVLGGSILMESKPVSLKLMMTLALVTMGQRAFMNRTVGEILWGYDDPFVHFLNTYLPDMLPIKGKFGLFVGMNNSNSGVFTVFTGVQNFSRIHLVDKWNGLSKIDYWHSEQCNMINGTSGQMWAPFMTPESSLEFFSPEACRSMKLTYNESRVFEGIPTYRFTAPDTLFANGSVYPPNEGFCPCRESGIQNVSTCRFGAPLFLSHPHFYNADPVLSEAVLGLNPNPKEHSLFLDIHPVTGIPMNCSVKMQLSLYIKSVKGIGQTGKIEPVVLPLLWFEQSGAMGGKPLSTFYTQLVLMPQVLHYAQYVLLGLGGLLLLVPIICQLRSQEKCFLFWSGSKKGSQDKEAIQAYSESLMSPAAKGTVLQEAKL
TAG inh: inhibitors of triacylglycerol accumulation; H9c2 cells, Nile Red lipid (TAG) fluorescence; cells loaded with 200 µM oleic acid; inhibition, % at 12.5 µM; 0.66% of 230,000 active;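 active means pattern-corrected inhibition of lipid staining of at least 50% with the nuclear-stain viability signal not falling by more than 50%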;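 further: 0% = DMSO wells and 100% = triacsin C control wells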
Vif imaging: HIV Vif inhibition; inhibition, % at 7.49 µM; HEK293T cells, Vif self-association by quenched fluorescence, imaging, 24 h; 0.35% of 340,000 active; AID 602346; in the data active means inhibition above about 50%, passing the limit was not always enough
Active calls of the source: *; i = inactive; . = not tested or not shown. Hits are enriched below; roughly 2.5% of the tested compounds scored in any of these assays.

SMILES	SMARCA2 activ	SR-BI DiI-HDL act	SR-BI HDL uptake	TAG inh	Vif imaging
CCOC(=O)c1oc2ccccc2c1NC(=O)c1cccc(OC)c1	2	-19	19	.	-4
CCOCCn1c(CN2CCN(CC)CC2)nc2c1c(=O)n(C)c(=O)n2C	-1	0	0	0	0
COc1ccc(C(=O)N/N=C/C(Br)=C/c2ccccc2)cc1	8	-10	10	.	.
O=C(NNC1=C(C(=O)C(F)(F)F)CCC1)c1ccc(Br)cc1	-1	-105	105*	.	.
Cc1ccc(C(=O)Nc2ccc(F)c(S(=O)(=O)N3CCOCC3)c2)s1	-1	-34	34	10	-18
C=CCN=C1NC(c2ccccc2)C(C(=O)OC)=C(C)N1Cc1ccccc1C(F)(F)F (stereo unspecified)	-2	.	.	.	.
COc1ccccc1NC(=O)Nc1nc(CC(=O)N2CCN(c3ccc(F)cc3)CC2)cs1	-3	-76	76*	-14	-3
CCOC(=O)c1ccc(NC(=O)c2cccc(S(=O)(=O)N3CCOCC3)c2)cc1	-2	-83	83*	11	-29
Clc1ccc(/C=N/c2c(-c3ccc(Cl)cc3)nc3n2CCS3)cc1	1	-89	89*	.	-2
CCC1Cc2[nH][nH]c(=O)c2C(CC)O1 (stereo unspecified)	1	.	.	.	.
COCc1[nH]nc2c1C(c1ccc(Br)cc1)N(Cc1ccccc1)C2=O (stereo unspecified)	2	.	.	.	.
COc1ccc(N2CCN(CCCNC(=O)CCc3cccc(F)c3)CC2)cc1	-2	.	.	.	.
COc1ccc(C(=O)Nc2ccc3[nH]ncc3c2)cc1OC	1	-32	32	.	2
CCC(=O)N1CCN(c2ccc(Cl)cc2NC(=O)c2ccc([N+](=O)[O-])o2)CC1	-1	-49	49	45	4
CCC(NC(=O)CCCN1C(=O)COc2ccc(C)cc21)c1ccccc1 (stereo unspecified)	-6	.	.	.	.
C#CCNC(=O)C[C@H]1C[C@@]2(C(=O)OC)C(=C[C@H](C(C)(C)C)O[C@@H]2C)N(Cc2ccc(Cl)cc2Cl)C1=O	-3	.	.	.	.
COc1ccc(C2CC(=O)C(c3ccc([N+](=O)[O-])cc3)=CN2Cc2ccccc2)cc1 (stereo unspecified)	-5	.	.	.	.
CCCc1cn(-c2ccc3c(c2)[C@@]2(CC(=O)N(C)C2c2ccccc2)C(=O)N3CC(C)C)nn1 (stereo partly specified)	-4	.	.	.	.
N#Cc1c(NC(=O)CSc2ncn[nH]2)sc2c1CCCC2	-8	-12	12	-5	4
O=C(CNC(=O)c1ccc(F)cc1)NCc1ccccn1	-2	30	-30	24	-6
Cc1cc(-c2nnc(SCC(=O)Nc3ccc(Cl)cn3)n2N)n[nH]1	-2	-1	1	.	55*
CC(=O)c1cc(CC=C(C)C)c(O)cc1O	2	24	-24	1	0
O=C(NCc1ccccc1)[C@@H]1CCCN1C(=O)[C@H]1CCCN1C(=O)c1ccccc1	2	.	.	.	.
Cn1nnnc1Sc1ncnc2scc(-c3ccc(C#N)cc3)c12	-4	0	0	64	4
Cn1cc(CN2CCc3c([nH]c4ccccc34)C2C(C)(C)C)cn1 (stereo unspecified)	0	-2	2	.	86*
SMILES	SMARCA2 activ	SR-BI DiI-HDL act	SR-BI HDL uptake	TAG inh	Vif imaging
Cc1ccccc1C(=O)N[C@H](C(=O)N1CCC[C@H]1C(=O)NCCc1ccccc1Cl)c1ccccc1	-2	.	.	.	.
O=[N+]([O-])c1ccc(N/N=C/c2c[nH]c3ccccc23)cc1	-1	-92	92*	-37	.
CCOC(=O)/C=C/C(=O)Nc1ccc(S(=O)(=O)Nc2nccs2)cc1	0	-73	73*	.	14
CC(=O)Nc1ccc(/C(C)=N/Nc2nc(Nc3ccccc3)nc(N3CCOCC3)n2)cc1	3	-85	85*	129	6
Cc1cc(C)n(-c2cc(N3CCOCC3)nc(-c3ccccc3)n2)n1	-2	-85	85*	.	-2
Cc1nn2c(-c3cccc(NC(=O)CSc4nc5ccccc5o4)c3)nnc2c2ccccc12	0	-76	76*	33	12
COc1cc(OC)cc(-c2c(-c3cccs3)c3cc(-c4ccc5cc[nH]c5c4)ccc3n2C)c1	0	-109	109*	-72	-10
CCOc1ccccc1Nc1nc(-c2sc(NC(=O)c3cccc(Cl)c3)nc2C)cs1	5	-104	104*	16	.
CCCCN1C2=C(C(=O)CCC2)C(c2ccc(Cl)c(Cl)c2)C2=C1c1ccccc1C2=O (stereo unspecified)	0	-85	85*	60*	.
CN(C)S(=O)(=O)c1cccc(NC(=O)c2ccc(S(=O)(=O)N3CCCCC3)cc2)c1	-2	-22	22	-9	-6
COC(=O)c1cc2c(n1S(=O)(=O)c1ccc(C)cc1)C(=O)C(=O)c1[nH]cc(C(=O)OCc3ccccc3)c1-2	.	-88	88*	125	-10
Oc1ccccc1N=Cc1c(O)ccc2ccccc12	1	-80	80*	.	.
COc1ccc2c(c1)c(=O)oc1cc(OCC(=O)NCC3CCC(C(=O)O)CC3)ccc12 (stereo unspecified)	0	5	-5	.	55*
CCC(C)C(NC(=O)c1ccccc1NC(=O)c1ccc(OC)cc1)C(=O)NCc1ccco1 (stereo unspecified)	-3	-26	26	.	.
CCC(=O)N1CCN(c2ccccc2NC(=O)c2ccc(-c3cccc([N+](=O)[O-])c3)o2)CC1	-2	-76	76*	38	-21
CCOC(=O)c1cccc(NC(=O)/C=C/c2cccc([N+](=O)[O-])c2)c1	6	-73	73*	.	-2
Oc1ccc(Cl)cc1C1=NNC(c2ccc(Cl)cc2)C1 (stereo unspecified)	1	-84	84*	.	-8
COC(=O)C1=C(C)N(Cc2ccccc2)C(=NCc2cccc(Cl)c2)N[C@H]1c1cccc(F)c1	.	22	-22	120*	-4
COc1ccc(NC(=O)C(NC(=O)Cc2cccs2)c2ccc(C)cc2)cc1 (stereo unspecified)	1	65*	-65	.	1
O=C(COC(=O)c1ccccc1Br)NC1CCCCCCC1	2	-6	6	-12	5
CC/C(=N/NC(=O)c1ccccc1O)c1c(C)[nH]n(-c2ccccc2)c1=O	1	-137	137*	7	-1
CCCCNc1c(-c2ccc(-c3ccc(C(C)=O)cc3)c(OC)c2)nc2cnccn12	.	-73	73*	32	-2
COc1ccc(C(=O)Nc2ccccc2N2CCCCC2)cc1[N+](=O)[O-]	1	-78	78*	.	4
NC(=S)NN=C(c1ccc(Br)cc1)C1CC1	2	-79	79*	-14	-3
COC(=O)Cn1c(=NC(=O)c2ccc(OC)cc2)sc2cc(OC)ccc21	-1	-71	71*	.	-5
O=C(CCl)N1CCN(S(=O)(=O)Cc2ccccc2)CC1	1	9	-9	29	3
CCOC(=O)Nc1sc(C)c(C)c1C(=O)OCC	0	-8	8	.	-6
COC(=O)N1C[C@H](OCc2cn(-c3cc(Cl)cc(Cl)c3)nn2)[C@H](OCc2cn(-c3cc(Cl)cc(Cl)c3)nn2)C[C@@H]1c1ccccc1Br	-2	.	.	.	.
COc1cc(/C=C/C(=O)OCC(=O)N2CCCc3ccccc32)ccc1O	1	-22	22	-14	68*
